This passage reports IC50 and Activity results from ChEMBL document CHEMBL1777742, “Synthesis, cytotoxic activities and cell cycle arrest profiles of naphtho[2,1-α]pyrrolo[3,4-c]carbazole-5,7(6H,12H)-dione glycosides” (Bioorg Med Chem Lett, 2011).

Activity calls are given as the source filed them. The rule behind the calls is not given here.

What all share (assay type): functional, cell-based
For one experiment, the system named is PC-3. The experiment is described as follows: Cytotoxicity against human PC3 cells.
Experiment [1] deals with MCF7. The experiment in a line: Cytotoxicity against human MCF7 cells.
The test system of experiment [2] is MCF7. The experiment is described as follows: Cell cycle arrest in human MCF7 cells assessed as accumulation of cells at S phase at 10 uM after 24 hrs by FACS analysis. The gist of the method: (§1)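 MCF-7 breast cells were exposed to each compound at 10 μM for 24 h. Cell-cycle distribution was then analysed by FACS, reading the percentage of cells in G1 and S phases.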
(In general: Flow cytometry measures light scatter and fluorescence of single cells or particles in a stream.)

For the next experiment, the system named is MDA-MB-435. The experiment is described as follows: Cytotoxicity against human MDA-MB-435 cells.
In experiment [3] the test system is BXPC-3. The experiment in a line: Cytotoxicity against human BxPC3 cells.
For another experiment, the system named is A549. The experiment is described as follows: Cytotoxicity against human A549 cells.
For the next experiment, the system named is HCT-116. The experiment in a line: Cytotoxicity against human HCT116 cells.
The next experiment has as its system MDA-MB-468. The experiment in a line: Cytotoxicity against human MDA-MB-468 cells.
In another experiment the test system is MDA-MB-231. The experiment in a line: Cytotoxicity against human MDA-MB-231 cells.
Experiment [4] has as its system MCF7. The experiment in a line: Cell cycle arrest in human MCF7 cells assessed as accumulation of cells at G1 phase at 10 uM after 24 hrs by FACS analysis. Put shortly: as §1
The test system of experiment [5] is BXPC-3. The experiment in a line: Cell cycle arrest in human BxPC3 cells assessed as accumulation of cells at S phase at 10 uM after 24 hrs by FACS analysis. The gist of the method:
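BxPC3 cells were treated with each compound at 10 μM. The cell-cycle profile was determined by FACS as the percentage of cells in each phase, including S and G2/M.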

Experiment [6] concerns BXPC-3. The experiment is described as follows: Cell cycle arrest in human BxPC3 cells assessed as accumulation of cells at G2/M phase at 10 uM after 24 hrs by FACS analysis. Put shortly: (§2)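 Cells were treated with a single 10 μM concentration and analysed by FACS for cell-cycle distribution. The read-out was the percentage of cells in the G1, S and G2/M phases. A 24 h exposure is stated for MCF-7; no duration is given for BxPC3.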

For experiment [7], the system named is MCF7. The experiment is described as follows: Cell cycle arrest in human MCF7 cells assessed as decrease of cells at S phase at 10 uM after 24 hrs by FACS analysis. The gist of the method:
as §2

Take `C[C@@H]1O[C@@H](n2c3ccccc3c3c4c(c5c6ccccc6ccc5c32)C(=O)NC4=O)[C@H](O)[C@H](O)[C@H]1O`: the IC50 (commonly the concentration needed to halve the response being measured) in the experiment with PC-3 was found to be 2.7 µM; in the experiment on MCF7 [1] it was 4.5 µM; in the experiment on MDA-MB-435 it was 3.6 µM; in the experiment on BXPC-3 [3], 7.3 µM; with A549, 2.8 µM; with HCT-116 it was 3.1 µM. The half-inhibitory concentration (IC50) in the experiment on MDA-MB-468 was determined as 5 µM; in the experiment on MDA-MB-231, 4.7 µM. In the experiment with MCF7 [2], the outcome was Active. Moreover, in the experiment on MCF7 [4], the outcome was inactive.
As for `O=C1NC(=O)c2c1c1c3ccccc3ccc1c1c2c2ccccc2n1[C@H]1C[C@H](O)[C@@H](CO)O1`, the half-maximal inhibitory concentration (IC50) was 2.6 µM in the experiment on PC-3; 7.3 µM with MCF7 [1]; 4.1 µM with MDA-MB-435; 7.4 µM in the experiment with BXPC-3 [3]; 3.4 µM with A549; 8.7 µM in the experiment with HCT-116. The IC50 with MDA-MB-468 was 9.1 µM; in the experiment on MDA-MB-231 it was 3.3 µM. The outcome in the experiment on MCF7 [2] and in the experiment with BXPC-3 [5] was Active. In addition, in the experiment with MCF7 [4], the result was inactive.
For the compound `O=C1NC(=O)c2c1c1c3ccccc3ccc1c1c2c2ccccc2n1[C@@H]1O[C@H](CO)[C@@H](O)[C@H](O)[C@H]1O`, the IC50 was 2.3 µM in the experiment with PC-3; 6.1 µM with MCF7 [1]; 3.5 µM in the experiment on MDA-MB-435; 5.4 µM in the experiment with BXPC-3 [3]; 2.8 µM in the experiment on A549; 5.1 µM with HCT-116. Besides, the IC50 in the experiment on MDA-MB-468 is 6.1 µM; in the experiment on MDA-MB-231, 2.7 µM. In addition, the result in the experiment on MCF7 [2] and with BXPC-3 [5] was Active. The result with MCF7 [4] was inactive.
Turning to `O=C1NC(=O)c2c1c1c3ccccc3ccc1c1c2c2ccccc2n1[C@@H]1O[C@H](CO)[C@@H](O)[C@H]1O`, the half-inhibitory concentration (IC50) was determined as 2.4 µM in the experiment on PC-3; 5.3 µM in the experiment on MCF7 [1]; 3.2 µM in the experiment on MDA-MB-435; 5.3 µM with BXPC-3 [3]; 2.1 µM with A549; 3.8 µM in the experiment with HCT-116. Also, the half-inhibitory concentration (IC50) turned out to be 4.4 µM in the experiment with MDA-MB-468 and 2.4 µM in the experiment on MDA-MB-231. Moreover, the result in the experiment on MCF7 [2] and with BXPC-3 [5] was Active. Further, the outcome with MCF7 [4] was inactive.
As for `O=C1NC(=O)c2c1c1c3ccccc3ccc1c1[nH]c3ccccc3c21`, the outcome in the experiment on BXPC-3 [6], with MCF7 [7] and in the experiment on MCF7 [4] was Active. In addition, the IC50 with PC-3 worked out at 5.9 µM; in the experiment with MCF7 [1], 8.3 µM; in the experiment with MDA-MB-435, 5.7 µM; in the experiment with BXPC-3 [3], 8.3 µM; in the experiment with A549 it was 2.6 µM; with HCT-116, 5.7 µM. Besides, the values for the 50% inhibitory concentration (IC50) in the experiment with MDA-MB-468 and with MDA-MB-231 were > 10 µM and 8.1 µM, respectively.
In the case of `O=C1NC(=O)c2c1c1c3ccccc3ccc1c1c2c2ccccc2n1[C@H]1OC[C@@H](O)[C@@H](O)[C@H]1O`, the 50% inhibitory concentration (IC50) was 2.1 µM in the experiment on PC-3; 4.8 µM in the experiment on MCF7 [1]; 3.3 µM in the experiment with MDA-MB-435; 6.6 µM in the experiment with BXPC-3 [3]; 2 µM in the experiment with A549; 6 µM in the experiment with HCT-116. The IC50 in the experiment with MDA-MB-468 came out at 3.4 µM; in the experiment on MDA-MB-231, 3.3 µM. Further, the result in the experiment on MCF7 [2] was Active. Also, the result in the experiment on MCF7 [4] was inactive.
